Screening results deposited in PubChem by several laboratories.
An excerpt weighted towards active compounds, which were near 2.2% of everything screened.
GalR3 antag: GalR3 antagonists in HEK293 cells, primary screen, cell-based, fluorescence readout; AID 651719, 2012; HEK293 GalR3-CNG cAMP membrane potential fluorescence; galR3 body fused to GalR1 C-terminus; inhibition, % at 3 µM; 360,000 tested, 0.44% active;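 active = inhibition above the screen-wide average plus 3 SD, cut at about 13% in these data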;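 also: forskolin and galanin both at EC90 stimulate the cells; cAMP rise reported by CNG channel membrane potential dye signal; 0% = forskolin plus galanin with DMSO and 100% = forskolin alone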
NR2E3 ag-1: NR2E3 agonists in two-hybrid cells, primary screen, cell-based, luminescence, CHO-S, Gal4-NCOR/VP16-NR2E3 | AID 602229, 2012 | luciferase | inhibition of corepressor binding, % at 3.98 µM | 360,000 tested, 0.35% active | Photoreceptor-specific nuclear receptor (Homo sapiens), Q9Y5X4;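 active = inhibition above the mean of all tested compounds plus 3 SD, cut at about 70% in these data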;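 also: 0% = DMSO with NR2E3 transfected cells and 100% = cells lacking NR2E3 construct; higher means lower luciferase signal from less NR2E3 corepressor binding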
Target sequence (Q9Y5X4 whole entry, looked up, the tested form may be a part): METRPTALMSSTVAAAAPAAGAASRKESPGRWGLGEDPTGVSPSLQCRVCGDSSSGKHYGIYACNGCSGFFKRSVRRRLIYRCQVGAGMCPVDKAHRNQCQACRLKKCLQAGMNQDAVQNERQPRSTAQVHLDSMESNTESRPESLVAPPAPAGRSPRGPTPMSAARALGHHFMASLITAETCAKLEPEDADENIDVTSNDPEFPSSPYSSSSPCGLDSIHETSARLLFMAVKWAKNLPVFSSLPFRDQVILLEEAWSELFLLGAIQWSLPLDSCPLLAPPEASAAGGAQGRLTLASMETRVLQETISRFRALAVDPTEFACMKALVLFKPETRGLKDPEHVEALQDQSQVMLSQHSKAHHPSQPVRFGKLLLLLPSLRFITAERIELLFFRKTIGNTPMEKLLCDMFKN
FXN GAA850 act: FXN promoter activators, primary screen, cell-based, luciferase luminescence, HEK293 lucGAA850; 360,000 tested, 0.56% active; AID 540364, 2011; HEK293 lucGAA850 FXN promoter luciferase reporter, 24 h; percent of 10 µM SAHA response; activation, % at 6 µM;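 active = activation above the average of all compounds screened plus 3 SD, cutoff fixed separately per campaign, cut at about 7.5% in these data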;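 also: 0% = DMSO wells and 100% = 10 µM SAHA wells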
NR2E3 ag-2: inhibitors of NR2E3-RetCOR corepressor binding, primary screen, NR2E3 agonist project, biochemical, TR-FRET, GST-NR2E3, biotin-RetCOR; inhibition of corepressor binding, % at 4.78 µM; Photoreceptor-specific nuclear receptor (Homo sapiens), Q9Y5X4; 1536-well; 320,000 tested, 0.12% active;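 active = percent inhibition above the cutoff of mean plus 3 SD of all tested compounds, set per screening campaign, cut at about 20% in these data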;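 also: 0% = DMSO wells and 100% = biotin wells as full block of FRET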
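Material – GST-tagged NR2E3 plus biotinylated RetCOR corepressor · Quantity – NR2E3 fusion 1.35 nM · Times – 5 h incubation at 4 °C · Medium – pH 7.5 Tris-based buffer · Technique – TR-FRET, Eu(K)-anti-GST donor, streptavidin-D2 acceptor, ex 340, em 617/671 nm · Benchmarks – high control biotin, low control 0.6% DMSO · Format – 1536-well plates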
Env fusion inh: inhibitors of HIV-1 Env-driven cell-cell fusion, primary screen, HeLa-JRFL effector, CEM21 target cells, luciferase. inhibition, % at 12.3 µM. 360,000 tested, 1.1% active. AID 651610, 2012;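 active = mean replicate inhibition score of at least 50 and every replicate individually at or above 50; inconclusive = only one of the two criteria met; inactive = mean below 50 and not all replicates reaching 50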;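 also: 0% = plate neutral controls and 100% = maraviroc near 300 nM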
V-ATPase pHluor: regulators of yeast V-ATPase proton pumping, primary screen, pHLuorin cytosolic pH fluorescence | AID 504577, 2011 | 350,000 tested, 0.37% active | response, % at 10 µM | S. cerevisiae; in the data active = response mostly above about 7.3%, no sharp cut-off; inactive = mostly below about 5.4%; also: actives read high
NR2E3 ag conf: NR2E3 agonist confirmation in cells, cell-based, luminescence, CHO-S two-hybrid; shares compounds with NR2E3 ag-1; CHO-S mammalian two-hybrid NR2E3-NCOR, luciferase luminescence; inhibition, % at 3.98 µM; 2,300 tested, 51% active; AID 624378, 2012;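 active = average inhibition above a cutoff equal to the mean inhibition of all tested compounds plus one SD, cut at about 70% in these data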;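 also: 0% = DMSO in NR2E3 cells and 100% = DMSO in cells lacking NR2E3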
VP16 counter: GAL4-VP16 reporter modulators, confirmation, counter-screen for NR2E3 agonist project, cell-based, luminescence, CHO-S, high throughput; shares compounds with NR2E3 ag-1; CHO-S GAL4-VP16 luciferase reporter; inhibition, % at 3.98 µM; 2,300 tested, 29% active; AID 624379, 2012;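 active = mean inhibition above a cutoff equal to the average over all tested compounds plus one standard deviation, cut at about 70% in these data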;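 also: luciferase from a UAS reporter driven by GAL4-VP16 transactivation; 0% = DMSO with VP16-transfected cells and 100% = DMSO with cells lacking VP16; higher means less reporter light so more repression of VP16 activity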
Numbers without * were called inactive; ? = inconclusive; nt = no result given.

SMILES	GalR3 antag	NR2E3 ag-1	FXN GAA850 act	NR2E3 ag-2	Env fusion inh	V-ATPase pHluor	NR2E3 ag conf	VP16 counter
COc1ccc2c(c1OC)CN1CCc3cc4c(cc3[C@H]1C2)OCO4	nt	-24	1	0	nt	7	nt	nt
CCC1CN2CCc3cc(OC)c(OC)cc3C2CC1CC1NCCc2c1[nH]c1ccc(O)cc21 (centres undefined)	-5	102*	-15	nt	73*	-1	99*	99*
COc1ccc(CC2C(=O)NC(C)C(=O)N(C)C3C(=O)N(C)C(Cc4ccc(O)c(c4)Oc4ccc(cc4)C3O)C(=O)NC(C)C(=O)NC(C)C(=O)N2C)cc1 (centres undefined)	-3	102*	-15	nt	70*	0	100*	100*
C[C@H]1[C@@H](OS(=O)(=O)O)C[C@@H]2C[C@H]([C@@H](O)c3cc(=O)[nH]c(=O)[nH]3)NC3=NC[C@H]1N32	nt	101*	-14	nt	nt	4	99*	82*
CCOP(=O)(OCC)C1(O)C(=O)Nc2ccc(Br)cc21 (centres undefined)	-3	9	-1	0	nt	-1	nt	nt
Cc1cccc(C)c1OP(N)(=O)OCC(F)(F)F (centres undefined)	6	-18	-4	-3	-36	0	nt	nt
CC1=CC2OC3CC4OC(=O)C=CC=CC(=O)OCCC(C)C(O)C(=O)OCC2(CC1)C4(C)C31CO1 (centres undefined)	-7	103*	-16	nt	?	-10	101*	100*
COc1ccc(NC(=O)c2cn(CCC#N)nc2-c2cccc(Br)c2)cc1	-9	-32	1	-4	-71	2	nt	nt
CCOP(=S)(OCC)N1CC1	-4	-3	1	nt	24	2	nt	nt
Oc1c(Br)c(Br)c(Br)c(Br)c1Br	nt	101*	-1	1	nt	-6	99*	88*
CC1CCOC(=O)C=CC=CC(=O)OC2CC3OC4C5OC5(C)C(O)CC4(COC(=O)C1O)C2(C)C31CO1 (centres undefined)	-6	102*	-15	nt	59*	4	99*	99*
CC(O)C1C=CC=CC(=O)OC2CC3OC4C5OC5(C)C(O)CC4(COC(=O)C(O)C(C)CCO1)C2(C)C31CO1 (centres undefined)	1	92*	-15	nt	70*	2	94*	66
COC1CC2C=C(C)C=CC=CC(=O)NC(c3ccccc3)CC=CCCC(O)CC(=O)C2=C1O (centres undefined)	-4	103*	nt	nt	92*	nt	99*	95*
CC1=CC2OC3CC4OC(=O)C=CC=CC(C(C)O)OCC(O)C5(C)OC5C(=O)OCC2(CC1O)C4(C)C31CO1 (centres undefined)	-5	102*	-15	nt	73*	-6	98*	98*
Oc1c(Br)cc(Br)cc1Br	0	7	0	1	nt	2	nt	nt
COc1cc2cc(C(=O)N3CC(COS(C)(=O)=O)c4ccc(O)cc43)[nH]c2c(OC)c1OC (centres undefined)	nt	73*	-15	nt	nt	2	100*	94*
CC1CC(C)(O)CC(C(O)CC2CC(=O)NC(=O)C2)C1=O (centres undefined)	-1	100*	-15	nt	98*	-3	100*	99*
Cc1ccc[n+](CC(O)Cn2c3ccccc3c3ccccc32)c1 (centres undefined)	-3	17	4	0	-17	-1	nt	nt
